# Legend:
# [1] = molecular target: Alpha adrenergic receptor 1A and 1B (Rattus norvegicus) (UniProt P15823+P43140); experiment: Selectivity is ratio of pKi (binding affinity) of alpha-1B receptor to that of alpha-1A receptor.; assay type: protein assay
# [2] = molecular target: T1, Alpha-1A adrenergic receptor (Bos taurus, UniProt P18130); experiment: In vitro binding affinity towards alpha-1A adrenergic receptor of bovine clone in radioligand binding assay
# T1 sequence (P18130 whole entry): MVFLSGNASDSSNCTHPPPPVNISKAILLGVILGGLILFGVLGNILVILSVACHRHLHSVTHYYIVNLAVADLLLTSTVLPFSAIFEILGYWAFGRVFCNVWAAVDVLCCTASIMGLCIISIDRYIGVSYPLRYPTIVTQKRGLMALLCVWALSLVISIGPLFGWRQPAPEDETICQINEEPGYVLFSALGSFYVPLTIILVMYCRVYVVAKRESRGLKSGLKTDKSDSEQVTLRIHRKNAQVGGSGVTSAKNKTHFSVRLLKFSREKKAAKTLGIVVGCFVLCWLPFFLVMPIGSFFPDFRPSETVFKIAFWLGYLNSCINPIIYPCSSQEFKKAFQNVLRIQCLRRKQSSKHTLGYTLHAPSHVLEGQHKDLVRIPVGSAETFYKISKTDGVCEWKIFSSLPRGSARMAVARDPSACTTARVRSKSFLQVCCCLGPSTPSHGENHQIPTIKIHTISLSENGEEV
# [3] = molecular target: Alpha adrenergic receptor 1A and 1D (Rattus norvegicus) (UniProt P23944+P43140); experiment: Selectivity is ratio of pKi (binding affinity) of Alpha-1D to that of alpha1A; assay type: protein assay
# [4] = molecular target: T2, Alpha-1B adrenergic receptor (Mesocricetus auratus, UniProt P18841); experiment: In vitro binding affinity towards alpha-1B adrenergic receptor of hamster clone in radioligand binding assay; assay type: single protein
# T2 sequence (P18841 whole entry): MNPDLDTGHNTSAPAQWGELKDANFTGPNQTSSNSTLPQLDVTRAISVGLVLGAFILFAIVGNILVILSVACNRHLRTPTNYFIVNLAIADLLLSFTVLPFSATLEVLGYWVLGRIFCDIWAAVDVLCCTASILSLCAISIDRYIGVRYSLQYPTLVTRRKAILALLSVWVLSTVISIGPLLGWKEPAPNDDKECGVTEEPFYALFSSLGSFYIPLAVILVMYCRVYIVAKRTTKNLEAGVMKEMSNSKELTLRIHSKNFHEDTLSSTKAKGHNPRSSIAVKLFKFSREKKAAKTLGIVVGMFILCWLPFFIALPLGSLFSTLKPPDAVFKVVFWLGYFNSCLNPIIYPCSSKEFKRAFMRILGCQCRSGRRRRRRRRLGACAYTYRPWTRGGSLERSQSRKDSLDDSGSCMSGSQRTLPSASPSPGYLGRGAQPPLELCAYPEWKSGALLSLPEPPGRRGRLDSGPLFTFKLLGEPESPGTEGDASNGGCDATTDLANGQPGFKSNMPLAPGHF
# Summary of the method: (§1)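 Radioligand binding at α1 subtypes: α1A from rat submaxillary gland, α1B hamster clone, α1D rat clone. Run essentially per an earlier method.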
# Rattus norvegicus = species on record: Rattus norvegicus; experiment: Relative affinities for alpha2B and alpha1A receptors
# [5] = molecular target: T3, Alpha-2B adrenergic receptor (Rattus norvegicus, UniProt P19328); experiment: In vitro binding affinity towards alpha-2B adrenergic receptor of rat neonatal lung in radioligand binding assay
# T3 sequence (P19328 whole entry): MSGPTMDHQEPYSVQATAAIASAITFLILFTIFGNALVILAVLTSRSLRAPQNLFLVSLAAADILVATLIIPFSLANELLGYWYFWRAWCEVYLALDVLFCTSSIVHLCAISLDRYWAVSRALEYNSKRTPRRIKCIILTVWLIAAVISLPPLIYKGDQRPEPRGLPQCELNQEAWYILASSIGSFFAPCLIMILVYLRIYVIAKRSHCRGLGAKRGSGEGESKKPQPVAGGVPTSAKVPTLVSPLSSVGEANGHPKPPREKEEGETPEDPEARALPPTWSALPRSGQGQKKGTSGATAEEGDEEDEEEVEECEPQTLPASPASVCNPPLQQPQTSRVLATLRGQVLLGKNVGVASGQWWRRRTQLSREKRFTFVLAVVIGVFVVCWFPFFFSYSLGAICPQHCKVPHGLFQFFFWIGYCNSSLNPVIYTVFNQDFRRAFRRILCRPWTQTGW
# [6] = molecular target: T4, Alpha-1D adrenergic receptor (Rattus norvegicus, UniProt P23944); experiment: In vitro binding affinity towards alpha-1D adrenergic receptor of rat clone in radioligand binding assay; summary of the method: as §1
# T4 sequence (P23944 whole entry): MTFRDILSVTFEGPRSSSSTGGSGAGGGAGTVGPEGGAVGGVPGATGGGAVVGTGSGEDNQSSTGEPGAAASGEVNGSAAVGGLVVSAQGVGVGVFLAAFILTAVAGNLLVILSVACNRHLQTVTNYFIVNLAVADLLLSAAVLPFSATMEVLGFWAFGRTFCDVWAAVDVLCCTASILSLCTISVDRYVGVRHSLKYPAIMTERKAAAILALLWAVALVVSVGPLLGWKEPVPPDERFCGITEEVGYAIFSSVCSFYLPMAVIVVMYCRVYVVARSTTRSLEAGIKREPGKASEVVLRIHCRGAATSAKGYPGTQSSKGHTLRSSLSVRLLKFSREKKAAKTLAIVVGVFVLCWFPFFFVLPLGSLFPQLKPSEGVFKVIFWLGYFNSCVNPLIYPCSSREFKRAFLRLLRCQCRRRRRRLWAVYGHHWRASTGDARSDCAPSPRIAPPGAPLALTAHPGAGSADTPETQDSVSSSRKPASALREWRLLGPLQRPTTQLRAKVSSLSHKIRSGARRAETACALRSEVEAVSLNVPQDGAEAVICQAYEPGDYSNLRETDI
# [7] = Relative affinities for alpha-2a and alpha-1A receptors
# [8] = molecular target: T5, Alpha-2A adrenergic receptor (Homo sapiens, UniProt P08913); experiment: In vitro binding affinity towards alpha-2A adrenergic receptor of human clone in radioligand binding assay
# T5 sequence (P08913 whole entry): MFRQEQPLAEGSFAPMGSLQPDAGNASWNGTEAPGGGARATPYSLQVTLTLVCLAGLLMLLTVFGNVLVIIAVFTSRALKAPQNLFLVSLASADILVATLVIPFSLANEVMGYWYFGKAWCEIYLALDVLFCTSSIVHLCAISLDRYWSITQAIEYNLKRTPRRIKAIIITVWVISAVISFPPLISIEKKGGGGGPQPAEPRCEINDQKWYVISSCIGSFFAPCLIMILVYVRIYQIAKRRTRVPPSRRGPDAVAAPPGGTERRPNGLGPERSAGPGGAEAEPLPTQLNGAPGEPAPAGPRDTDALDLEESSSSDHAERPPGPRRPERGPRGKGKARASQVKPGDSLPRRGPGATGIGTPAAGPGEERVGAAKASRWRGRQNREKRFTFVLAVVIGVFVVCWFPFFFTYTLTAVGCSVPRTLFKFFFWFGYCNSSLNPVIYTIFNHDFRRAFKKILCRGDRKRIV
# [9] = molecular target: T6, Alpha-1A adrenergic receptor (Oryctolagus cuniculus) (UniProt O02824); experiment: Efficacy relative to phenylephrine (PE) to constrict tissue containing the alpha-1A adrenergic receptor in rabbit urethra; assay type: functional, tissue-based
# T6 sequence (whole entry): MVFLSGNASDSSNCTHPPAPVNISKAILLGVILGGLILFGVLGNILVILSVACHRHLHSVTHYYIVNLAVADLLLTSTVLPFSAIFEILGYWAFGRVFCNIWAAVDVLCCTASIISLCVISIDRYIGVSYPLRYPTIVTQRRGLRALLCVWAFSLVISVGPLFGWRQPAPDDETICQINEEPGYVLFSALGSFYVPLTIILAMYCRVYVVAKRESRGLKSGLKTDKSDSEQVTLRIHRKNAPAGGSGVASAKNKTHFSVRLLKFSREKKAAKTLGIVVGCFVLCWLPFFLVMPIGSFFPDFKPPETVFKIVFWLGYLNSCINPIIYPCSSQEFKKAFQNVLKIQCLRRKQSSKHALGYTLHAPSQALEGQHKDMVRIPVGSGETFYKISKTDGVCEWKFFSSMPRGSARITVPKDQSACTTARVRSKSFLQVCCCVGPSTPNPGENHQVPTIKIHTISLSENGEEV
# Summary of the method: (§2)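 α1-agonist dose–response curves in isolated tissue: rabbit urethra (α1A), rat spleen (α1B), rat aorta (α1D). Agonist potency and efficacy read from the concentration–response curves.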
# [10] = molecular target: T7, Alpha-1B adrenergic receptor (Rattus norvegicus) (UniProt P15823); experiment: Efficacy relative to phenylephrine (PE) constriction of rat spleen containing alpha-1B adrenergic receptor; assay type: functional, tissue-based; summary of the method: as §2
# T7 sequence (whole entry): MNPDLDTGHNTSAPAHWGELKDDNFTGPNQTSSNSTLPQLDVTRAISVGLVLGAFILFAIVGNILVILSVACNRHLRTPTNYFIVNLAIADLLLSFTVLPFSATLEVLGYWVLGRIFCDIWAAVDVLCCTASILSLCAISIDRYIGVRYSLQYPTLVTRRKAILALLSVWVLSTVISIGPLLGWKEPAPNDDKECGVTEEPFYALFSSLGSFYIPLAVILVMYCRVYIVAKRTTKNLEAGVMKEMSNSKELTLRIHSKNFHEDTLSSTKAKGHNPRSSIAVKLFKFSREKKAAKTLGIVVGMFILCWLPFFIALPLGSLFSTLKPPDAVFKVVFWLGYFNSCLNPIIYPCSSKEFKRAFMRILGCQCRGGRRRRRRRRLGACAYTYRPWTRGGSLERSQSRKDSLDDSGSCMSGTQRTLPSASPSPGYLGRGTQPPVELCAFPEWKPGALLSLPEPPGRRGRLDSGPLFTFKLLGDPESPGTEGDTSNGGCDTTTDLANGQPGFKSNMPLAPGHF
# Canis familiaris [11] = experiment: Uroselectivity was determined by measuring effective dose required for 5 mmHg increase of intraurethral pressure (IUP) in vivo in dog; assay type: functional, Canis lupus familiaris
# Summary of the method: (§3)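 Dog model recording intraurethral pressure (IUP) and mean arterial pressure (MAP) simultaneously. Increasing iv doses given, maximal effect of each dose taken. Doses giving a 5 mmHg rise in IUP (ED Δ5) or 20 mmHg rise in MAP (ED Δ20) were calculated, in nmol/kg ± SEM, n ≥ 4 (2 or 3 where footnoted).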
# Canis familiaris [12] = species on record: Canis familiaris; experiment: Ratio of MAP ED delta20 to that of IUP ED delta5
# Canis familiaris [13] = experiment: Uroselectivity was determined by measuring effective dose required for 20 mmHg increase of mean arterial pressure (MAP) in vivo in dog; assay type: functional, Canis lupus familiaris, Artery; summary of the method: as §3
# [14] = molecular target: T8, Alpha-2A adrenergic receptor (Rattus norvegicus) (UniProt P22909); experiment: Efficacy relative to clonidine to constrict tissue containing the alpha-2A adrenergic receptor in rat prostatic vas deferens
# T8 sequence (whole entry): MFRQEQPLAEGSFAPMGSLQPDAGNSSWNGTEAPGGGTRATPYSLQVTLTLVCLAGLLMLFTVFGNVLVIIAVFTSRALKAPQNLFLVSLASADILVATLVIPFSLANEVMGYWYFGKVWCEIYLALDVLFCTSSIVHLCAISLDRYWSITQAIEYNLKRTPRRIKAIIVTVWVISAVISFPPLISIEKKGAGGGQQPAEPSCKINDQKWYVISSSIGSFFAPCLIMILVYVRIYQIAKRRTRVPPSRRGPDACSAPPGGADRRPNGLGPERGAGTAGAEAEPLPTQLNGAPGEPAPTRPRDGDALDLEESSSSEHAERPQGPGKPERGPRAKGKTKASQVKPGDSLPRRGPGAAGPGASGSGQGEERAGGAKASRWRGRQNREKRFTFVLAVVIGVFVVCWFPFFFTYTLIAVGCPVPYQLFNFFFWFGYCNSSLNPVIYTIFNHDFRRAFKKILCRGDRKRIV
# [15] = Selectivity is ratio of efficacy of alpha-2A to that of alpha1A adrenoceptor; assay type: functional
# [16] = molecular target: T8, Alpha-2A adrenergic receptor (Rattus norvegicus); experiment: Functional agonism to constrict tissue containing alpha-2A adrenergic receptor in rat prostatic vas deferens; assay type: tissue-based
# [17] = molecular target: T6, Alpha-1A adrenergic receptor (Oryctolagus cuniculus); experiment: Functional agonism of the compounds to constrict tissue containing the alpha-1A adrenergic receptor in rabbit urethra; assay type: tissue-based; summary of the method: as §2
# [18] = molecular target: T7, Alpha-1B adrenergic receptor (Rattus norvegicus); experiment: Functional agonism of the compounds to constrict tissue containing the alpha-1B adrenergic receptor in rat spleen; assay type: tissue-based
# Summary of the method: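 Agonist dose–response curves were run on isolated tissue: rabbit urethra for α1A, rat spleen for α1B, and rat aorta for α1D.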
# Sequence of Alpha adrenergic receptor 1A and 1B (Rattus norvegicus) (P43140 whole entry, looked up, one chain of several): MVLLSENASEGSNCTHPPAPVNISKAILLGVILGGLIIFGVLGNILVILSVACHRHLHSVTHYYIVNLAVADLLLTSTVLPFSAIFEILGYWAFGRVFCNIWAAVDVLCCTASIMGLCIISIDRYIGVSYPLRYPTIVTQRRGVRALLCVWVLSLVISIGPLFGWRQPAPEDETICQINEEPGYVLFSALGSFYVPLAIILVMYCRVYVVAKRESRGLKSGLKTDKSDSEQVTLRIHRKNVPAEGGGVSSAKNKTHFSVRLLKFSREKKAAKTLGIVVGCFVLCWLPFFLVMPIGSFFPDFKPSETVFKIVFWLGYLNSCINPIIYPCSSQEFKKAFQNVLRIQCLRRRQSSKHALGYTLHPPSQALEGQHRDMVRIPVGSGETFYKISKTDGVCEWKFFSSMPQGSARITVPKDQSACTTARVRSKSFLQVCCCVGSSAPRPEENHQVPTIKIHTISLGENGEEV
SMILES,Selectivity [1],Ki [2] [nM],Selectivity [3],Ki [4] [nM],Selectivity (Rattus norvegicus),Ki [5] [nM],Ki [6] [nM],Selectivity [7],Ki [8] [nM],Efficacy [9] [%],Efficacy [10] [%],ED delta5 (Canis familiaris [11]) [nM/kg],Ratio (Canis familiaris [12]),ED delta20 (Canis familiaris [13]) [nM/kg],Efficacy [14] [%],Selectivity [15],pD2 [16],pD2 [17],pD2 [18]
CN(C)S(=O)(=O)Nc1cccc2c1CCCC2c1c[nH]cn1 (configuration not stated),20,977,3,> 10000,–,–,–,–,–,–,–,–,–,–,–,–,–,–,–
Oc1cccc2c1CCCC2c1c[nH]cn1 (configuration not stated),3,115,1,145,0.1,3.8,30.9,0.2,8.71,–,–,–,–,–,–,–,–,–,–
CS(=O)(=O)Nc1c(O)ccc2c1CCCC2c1c[nH]cn1 (configuration not stated),–,–,–,–,–,47.9,–,–,44.7,104,94,0.18,1,0.16,–,–,–,–,–
"CCS(=O)(=O)Nc1cccc2c1CCCC2c1c[nH]cn1 (single isomer, unassigned; (+))",30,–,20,1320,40,1700,–,3,132,71,–,–,3.3,34,66,7,5.95,6.77,–
COC(=O)Nc1cccc2c1CCCC2c1c[nH]cn1 (configuration not stated),100,148,30,–,–,–,–,–,–,–,–,–,–,–,–,–,–,–,–
COc1ccc(NS(C)(=O)=O)c2c1C(c1c[nH]cn1)CCC2 (configuration not stated),> 6,–,> 6,> 10000,–,–,> 10000,–,–,57,26,–,2.6,1850,–,–,–,4.81,4.74

# From ChEMBL document CHEMBL1148329, “Synthesis and structure-activity studies on N-[5-(1H-imidazol-4-yl)-5,6,7,8-tetrahydro-1-naphthalenyl]methanesulfonamide, an imidazole-containing alpha(1A)-adrenoceptor agonist” (J Med Chem, 2004)
